Calls of active or inactive are those of the source. No cut-off for these calls is given here.
Columns and labels:
TIG-3 [1] = experiment: Cytoprotective activity against H2O2-induced oxidative stress in human TIG3 cells assessed as decrease in phosphorylated ATM level at 0.6 uM pretreated with H2O2 for 2 hrs followed by compound addition by immuno fluorescence staining based analysis; format: functional, cell-based
Procedure, shortened: (§1)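 TIG-3 fibroblasts (DMEM, 10% FBS, 37 °C) stressed with H2O2 (500 μM, 2 h) or UV (50 mJ/cm2), then recovered in compound-supplemented medium. Cells fixed in chilled absolute methanol and immunostained for the marker. Images taken by fluorescence microscopy and staining intensity quantified. Triplicate experiments.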

TIG-3 [2] = experiment: Induction of oxidative stress in human TIG3 cells assessed as increase in GADD45alpha mRNA levels by RT-PCR analysis; format: cell-based
Procedure, shortened: (§2)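 Total RNA from treated TIG-3 cells; cDNA from 2 μg RNA; PCR 95 °C 10 min, 30 cycles (95 °C 45 s, 58 °C 1 min, 72 °C 45 s), 72 °C 10 min; products on 0.8% agarose, band densitometry; three independent experiments.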

[3] = target: T1, MAP kinase p38 (Homo sapiens) (UniProt O15264+Q15759+Q16539+P53778); experiment: Induction of p38 MAPK phosphorylation at Thr180/Tyr182 residues in UV-irradiated human TIG3 cells using 50 mJ/cm2 of UV radiations followed by compound addition by immuno fluorescence staining based analysis; procedure, shortened: as §1
TIG-3 [4] = experiment: Cytoprotective activity against UV irradiation-induced stress in human TIG3 cells assessed as decrease in p53 level irradiated with 50 mJ/cm2 of UV radiations followed by compound addition by immuno fluorescence staining based assay; format: functional, cell-based
[5] = target: Mitogen-activated protein kinase 1 (Homo sapiens) (UniProt P28482); experiment: Induction of ERK2 phosphorylation at Tyr204 residues in H2O2 treated human TIG3 cells at 0.6 uM pretreated with H2O2 for 2 hrs followed by compound addition by immunoblot analysis
Sequence of Mitogen-activated protein kinase 1 (Homo sapiens) (P28482 whole entry): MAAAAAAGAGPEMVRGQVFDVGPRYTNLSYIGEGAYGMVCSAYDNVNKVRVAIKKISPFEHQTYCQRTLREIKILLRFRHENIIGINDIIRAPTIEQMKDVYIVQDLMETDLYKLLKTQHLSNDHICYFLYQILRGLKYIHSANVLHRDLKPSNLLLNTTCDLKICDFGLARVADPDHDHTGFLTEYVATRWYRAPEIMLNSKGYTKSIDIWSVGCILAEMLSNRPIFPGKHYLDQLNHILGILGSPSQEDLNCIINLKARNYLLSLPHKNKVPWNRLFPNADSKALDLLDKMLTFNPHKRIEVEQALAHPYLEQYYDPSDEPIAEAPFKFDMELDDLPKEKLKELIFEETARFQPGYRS
Procedure, shortened: (§3)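 TIG-3 cells stressed with H2O2 (500 μM, 2 h), then recovered in medium containing 0.3 or 0.6 μM compound. Lysed in NP40 buffer; 10−20 μg protein immunoblotted for pAkt Ser473, p-p38 Thr180/Tyr182, p-p44/42 Thr202/Tyr204, β-catenin, survivin, Bcl-2 or full-length PARP-1. Triplicate experiments.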

TIG-3 [6] = experiment: Cytoprotective activity against H2O2-induced oxidative stress in human TIG3 cells assessed as increase in full length PARP level at 0.6 uM pretreated with H2O2 for 2 hrs followed by compound addition by immunoblot analysis; format: functional, cell-based; procedure, shortened: as §3
TIG-3 [7] = experiment: Cytotoxicity against human TIG3 cells assessed as decrease in ROS generation at 1.5 to 3 uM after 48 hrs; format: cell-based; conditions: tig-3, 48 h
TIG-3 [8] = experiment: Cytoprotective activity against UV irradiation-induced stress in human TIG3 cells assessed as decrease in CARF level irradiated with 50 mJ/cm2 of UV radiations followed by compound addition by immuno fluorescence staining based assay; format: functional, cell-based
TIG-3 [9] = experiment: Effect on p53 expression level in human TIG3 cells at 0.3 to 3 uM by immunoblot analysis; format: cell-based; conditions: tig-3, 3 µM
Procedure, shortened: (§4)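 TIG-3 cells treated with compound, lysed in NP40 buffer (centrifuged 20 min, 4 °C); 10−20 μg protein immunoblotted for indicated proteins; band quantitation from three independent experiments, Student's t or Mann−Whitney test.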

[10] = target: T1, MAP kinase p38 (Homo sapiens); experiment: Induction of p38 MAPK phosphorylation at Thr180/Tyr182 residues in H2O2 treated human TIG3 cells pretreated with H2O2 for 2 hrs followed by compound addition by immuno fluorescence staining based analysis; procedure, shortened: as §1
Homo sapiens = species: Homo sapiens; experiment: Induction of AKT/p38/p44 MAPK-mediated survivin expression level in H2O2 treated human TIG3 cells at 0.6 uM pretreated with H2O2 for 2 hrs followed by compound addition by immunoblot analysis; procedure, shortened: as §3
WI-38 = experiment: Cytotoxicity against human WI38 cells assessed as reduction in cell viability at 1 to 10 uM after 72 hrs; format: cell-based; conditions: wi-38, 72 h
Procedure, shortened: (§5)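 Normal fibroblasts in DMEM/10% FBS at 37 °C given 0.15 to 50 μM compound for 48 or 72 h; viability determined; triplicate, mean ± SEM.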

[11] = target: Mitogen-activated protein kinase 1 (Homo sapiens) (UniProt P28482); experiment: Induction of ERK2 phosphorylation at Tyr204 residues in H2O2 treated human TIG3 cells pretreated with H2O2 for 2 hrs followed by compound addition by immuno fluorescence staining based analysis; procedure, shortened: as §1
TIG-3 [12] = experiment: Cytoprotective activity against UV irradiation-induced stress in human TIG3 cells assessed as increase in cell survival irradiated with 50 mJ/cm2 of UV radiations followed by compound addition measured after 2 days by crystal violet staining based assay; format: functional
TIG-3 [13] = experiment: Cytoprotective activity against H2O2-induced oxidative stress in human TIG3 cells assessed as increase in cell survival at 3 uM pretreated with H2O2 for 2 hrs followed by compound addition measured after 72 hrs by crystal violet staining based assay; format: functional
[14] = target: RAC-alpha serine/threonine-protein kinase (Homo sapiens) (UniProt P31749); experiment: Induction of AKT-mediated beta-catenin expression level in H2O2 treated human TIG3 cells at 0.6 uM pretreated with H2O2 for 2 hrs followed by compound addition by immunoblot analysis; procedure, shortened: as §3
Sequence of RAC-alpha serine/threonine-protein kinase (Homo sapiens) (P31749 whole entry): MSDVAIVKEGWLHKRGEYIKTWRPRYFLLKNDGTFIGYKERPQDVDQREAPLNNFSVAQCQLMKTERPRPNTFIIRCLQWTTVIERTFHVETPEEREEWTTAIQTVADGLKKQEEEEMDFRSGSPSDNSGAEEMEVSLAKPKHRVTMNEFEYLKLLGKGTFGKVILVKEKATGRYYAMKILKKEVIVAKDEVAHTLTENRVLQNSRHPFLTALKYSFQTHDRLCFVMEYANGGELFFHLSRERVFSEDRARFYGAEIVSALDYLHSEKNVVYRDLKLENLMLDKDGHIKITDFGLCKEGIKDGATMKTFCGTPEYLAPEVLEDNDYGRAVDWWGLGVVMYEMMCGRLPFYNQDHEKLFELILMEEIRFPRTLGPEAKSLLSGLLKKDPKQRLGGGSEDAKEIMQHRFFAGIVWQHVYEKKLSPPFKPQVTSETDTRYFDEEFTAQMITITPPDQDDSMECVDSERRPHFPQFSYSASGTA

TIG-3 [15] = experiment: Cytoprotective activity against cisplatin-induced stress in human TIG3 cells assessed as increase in cell survival pretreated with cisplatin for 24 hrs followed by compound addition measured after 2 days by crystal violet staining based assay; format: functional
TIG-3 [16] = experiment: Induction of oxidative stress against human TIG3 cells assessed as increase in CARF mRNA levels by RT-PCR analysis; format: cell-based; procedure, shortened: as §2
TIG-3 [17] = experiment: Cytotoxicity against human TIG3 cells assessed as induction of morphological changes at 0.3 to 1.5 uM after 48 hrs by phase contrast microscopy; format: cell-based; conditions: tig-3, 48 h
Procedure, shortened: (§6)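 Phase-contrast microscopy of morphology of control and treated normal human TIG-3 fibroblasts.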

TIG-3 [18] = experiment: Cytotoxicity against human TIG3 cells assessed as reduction in cell viability at 1 to 10 uM after 72 hrs; format: cell-based; conditions: tig-3, 72 h; procedure, shortened: as §5
[19] = target: Mitogen-activated protein kinase 3 (Homo sapiens) (UniProt P27361); experiment: Induction of ERK1 phosphorylation at Thr202 residues in UV-irradiated human TIG3 cells using 50 mJ/cm2 of UV radiations followed by compound addition by immuno fluorescence staining based analysis; procedure, shortened: as §1
Sequence of Mitogen-activated protein kinase 3 (Homo sapiens) (P27361 whole entry): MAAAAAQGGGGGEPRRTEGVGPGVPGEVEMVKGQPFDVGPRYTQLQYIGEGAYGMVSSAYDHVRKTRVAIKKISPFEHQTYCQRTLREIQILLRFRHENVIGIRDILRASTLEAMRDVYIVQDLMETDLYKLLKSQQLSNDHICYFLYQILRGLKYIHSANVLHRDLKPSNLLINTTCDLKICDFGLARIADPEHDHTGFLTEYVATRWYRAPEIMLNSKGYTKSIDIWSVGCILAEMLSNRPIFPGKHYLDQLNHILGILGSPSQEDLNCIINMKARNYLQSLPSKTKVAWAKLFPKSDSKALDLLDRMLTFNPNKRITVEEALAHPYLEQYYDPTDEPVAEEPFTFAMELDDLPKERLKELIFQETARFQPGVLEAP

TIG-3 [20] = experiment: Decrease in Nrf2 expression level in human TIG3 cells at 0.3 to 3 uM by immunoblot analysis; format: ADME, cell-based; conditions: tig-3, 3 µM; procedure, shortened: as §4
TIG-3 [21] = experiment: Cytoprotective activity against human TIG3 cells assessed as increase in cell viability at 1.5 to 3 uM pretreated with Wi-A at 0.3 uM for 24 hrs followed by compound addition measured after 48 hrs; format: functional, cell-based
Procedure, shortened: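 TIG-3 cells pretreated with 0.3 μM Wi-A for 24 h, then incubated with 1.5 or 3 μM compound for 48 h before viability was read. Triplicate, mean ± SEM.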

TIG-3 [22] = experiment: Effect on mortalin expression level in human TIG3 cells at 0.3 to 3 uM by immuno fluorescence analysis; format: ADME, cell-based; conditions: tig-3, 3 µM
Procedure, shortened: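 Methanol-fixed (chilled absolute methanol) TIG-3 fibroblasts treated with Wi-A or 3βmWi-A; immunofluorescence staining with antibodies, imaged by epifluorescence microscopy; signal quantitated from three independent experiments.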

TIG-3 [23] = experiment: Cytotoxicity against human TIG3 cells assessed as cell death at 0.6 uM; format: cell-based; conditions: tig-3, 0.6 µM; procedure, shortened: as §6
[24] = target: RAC-alpha serine/threonine-protein kinase (Homo sapiens) (UniProt P31749); experiment: Induction of Akt phosphorylation at Ser473 residues in H2O2 treated human TIG3 cells at 0.6 uM pretreated with H2O2 for 2 hrs followed by compound addition by immunoblot analysis; procedure, shortened: as §3

## CO[C@H]1CC(=O)[C@]2(C)[C@H]3CC[C@]4(C)[C@@H]([C@H](C)[C@H]5CC(C)=C(CO)C(=O)O5)CC[C@H]4[C@@H]3C[C@H]3O[C@]32[C@H]1O
TIG-3 [1]
  Activity: Active
TIG-3 [2]
  Activity: Non-Toxic
[3]
  Activity: Active
TIG-3 [4]
  Activity: Active
[5]
  Activity: Active
TIG-3 [6]
  Activity: Active
TIG-3 [7]
  Activity: Non-Toxic
TIG-3 [8]
  Activity: Active
TIG-3 [9]
  Activity: Non-Toxic
[10]
  Activity: Active
Homo sapiens
  Activity: Active
WI-38
  Activity: Non-Toxic
[11]
  Activity: Active
TIG-3 [12]
  Activity: Dose-dependent effect
TIG-3 [13]
  Activity: Active
[14]
  Activity: Active
TIG-3 [15]
  Activity: Dose-dependent effect
TIG-3 [16]
  Activity: Non-Toxic
TIG-3 [17]
  Activity: Non-Toxic
TIG-3 [18]
  Activity: Non-Toxic
[19]
  Activity: Active
TIG-3 [20]
  Activity: Non-Toxic
TIG-3 [21]
  Activity: Active
TIG-3 [22]
  Activity: Non-Toxic
TIG-3 [23]
  Activity: Non-Toxic
[24]
  Activity: Active

Source: ChEMBL document CHEMBL4138133, “2,3-Dihydro-3β-methoxy Withaferin-A Protects Normal Cells against Stress: Molecular Evidence of Its Potent Cytoprotective Activity” (J Nat Prod, 2017)
